# Assay results taken from ChEMBL document CHEMBL1142626, “Insecticidal and mutagenic evaluation of two annonaceous acetogenins” (J Nat Prod, 2000).
# How the values were obtained:
# Salmonella typhimurium [1] = assay: Mutagenic activity in Salmonella Typhimurium TA98 assessed as number of revertants at 10 ug/plate in presence of Wistar rat S9 liver homogenate; type: toxicity, organism-based, Liver S9 fraction; details: salmonella enterica subsp. enterica serovar typhimurium
# Summary of the method: (§1)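 Salmonella/microsome plate test, with or without S9 from livers of male Wistar rats (~200 g). Strain markers and spontaneous revertant counts were routinely verified. Revertants are reported as mean ± standard error of triplicate plates. Strain-specific positive controls were used, with 2-aminoanthracene for all strains when S9 was present.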
# Salmonella typhimurium [2] = assay: Mutagenic activity in Salmonella Typhimurium TA100 assessed as number of revertants at 20 ug/plate in presence of Wistar rat S9 liver homogenate; type: toxicity, organism-based, Liver S9 fraction; details: salmonella enterica subsp. enterica serovar typhimurium; summary of the method: as §1
# Salmonella typhimurium [3] = assay: Mutagenic activity in Salmonella Typhimurium TA102 assessed as number of revertants at 100 ug/plate in absence of Wistar rat S9 liver homogenate; type: toxicity, organism-based; details: salmonella enterica subsp. enterica serovar typhimurium; summary of the method: as §1
# Myzus persicae [4] = assay: Insecticidal activity against Myzus persicae assessed as increase in mortality at 50 ug/cm2 observed daily for 4 days; type: functional, organism-based
# Summary of the method: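 No-choice test: 20 boxes, each with five same-age apterous adult M. persicae (100 insects). Nymphs produced in the first 48 h were separated from adults and kept in similarly treated boxes. Both were observed daily for 4 days for mortality. Analysed by contingency tables and LSD test.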
# Salmonella typhimurium [5] = assay: Mutagenic activity in Salmonella Typhimurium TA102 assessed as number of revertants at 1 ug/plate in presence of Wistar rat S9 liver homogenate; type: toxicity, organism-based, Liver S9 fraction; details: salmonella enterica subsp. enterica serovar typhimurium; summary of the method: as §1
# Salmonella typhimurium [6] = assay: Mutagenic activity in Salmonella Typhimurium TA100 assessed as number of revertants at 20 ug/plate in absence of Wistar rat S9 liver homogenate; type: toxicity, organism-based; details: salmonella enterica subsp. enterica serovar typhimurium; summary of the method: as §1
# Salmonella typhimurium [7] = assay: Mutagenic activity in Salmonella Typhimurium TA98 assessed as number of revertants at 20 ug/plate in absence of Wistar rat S9 liver homogenate; type: toxicity, organism-based; details: salmonella enterica subsp. enterica serovar typhimurium
# Summary of the method: (§2)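 Salmonella/microsome plate test (Ames) in strain TA98, with genetic markers and spontaneous revertant counts verified routinely. Run with and without S9 mix, the S9 being liver postmitochondrial supernatant from male Wistar rats of about 200 g. Doses ran from 0.01 to 100 µg/plate. Revertants are the mean of triplicate plates with standard error. Positive controls were 0.5 µg 4-nitroquinoline-N-oxide without S9 and 15 µg 2-aminoanthracene with S9.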
# Myzus persicae [8] = assay: Antifeedant effect against Myzus persicae assessed as inhibition index at 100 ug/cm2 relative to control; type: functional; set-up: scale not given: the % may be the effect or the level left
# Summary of the method: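 Choice settling test on apterous adult M. persicae: 20 boxes of 10 aphids per treatment. Settling inhibition %SI = [1 − (%aphids on treated/%aphids on control surface)] × 100.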
# Salmonella typhimurium [9] = assay: Mutagenic activity in Salmonella Typhimurium TA98 assessed as number of revertants at 1 ug/plate in presence of Wistar rat S9 liver homogenate; type: toxicity, organism-based, Liver S9 fraction; details: salmonella enterica subsp. enterica serovar typhimurium; summary of the method: as §1
# Salmonella typhimurium [10] = assay: Mutagenic activity in Salmonella Typhimurium TA102 assessed as number of revertants at 10 ug/plate in absence of Wistar rat S9 liver homogenate; type: toxicity, organism-based; details: salmonella enterica subsp. enterica serovar typhimurium; summary of the method: as §1
# Salmonella typhimurium [11] = assay: Mutagenic activity in Salmonella Typhimurium TA100 assessed as number of revertants at 10 ug/plate in absence of Wistar rat S9 liver homogenate; type: toxicity, organism-based; details: salmonella enterica subsp. enterica serovar typhimurium; summary of the method: as §1
# Salmonella typhimurium [12] = assay: Mutagenic activity in Salmonella Typhimurium TA102 assessed as number of revertants at 1 ug/plate in absence of Wistar rat S9 liver homogenate; type: toxicity, organism-based; details: salmonella enterica subsp. enterica serovar typhimurium; summary of the method: as §1
# Salmonella typhimurium [13] = assay: Mutagenic activity in Salmonella Typhimurium TA100 assessed as number of revertants at 1 ug/plate in absence of Wistar rat S9 liver homogenate; type: toxicity, organism-based; details: salmonella enterica subsp. enterica serovar typhimurium; summary of the method: as §1
# Salmonella typhimurium [14] = assay: Mutagenic activity in Salmonella Typhimurium TA102 assessed as number of revertants at 50 ug/plate in absence of Wistar rat S9 liver homogenate; type: toxicity, organism-based; details: salmonella enterica subsp. enterica serovar typhimurium; summary of the method: as §1
# Salmonella typhimurium [15] = assay: Mutagenic activity in Salmonella Typhimurium TA102 assessed as number of revertants at 10 ug/plate in presence of Wistar rat S9 liver homogenate; type: toxicity, organism-based, Liver S9 fraction; details: salmonella enterica subsp. enterica serovar typhimurium; summary of the method: as §1
# Salmonella typhimurium [16] = assay: Mutagenic activity in Salmonella Typhimurium TA102 assessed as number of revertants at 0.1 ug/plate in absence of Wistar rat S9 liver homogenate; type: toxicity, organism-based; details: salmonella enterica subsp. enterica serovar typhimurium; summary of the method: as §1
# Salmonella typhimurium [17] = assay: Mutagenic activity in Salmonella Typhimurium TA100 assessed as number of revertants at 50 ug/plate in presence of Wistar rat S9 liver homogenate; type: toxicity, organism-based, Liver S9 fraction; details: salmonella enterica subsp. enterica serovar typhimurium; summary of the method: as §1
# Salmonella typhimurium [18] = assay: Mutagenic activity in Salmonella Typhimurium TA98 assessed as number of revertants at 100 ug/plate in absence of Wistar rat S9 liver homogenate; type: toxicity, organism-based; details: salmonella enterica subsp. enterica serovar typhimurium; summary of the method: as §2
# Salmonella typhimurium [19] = assay: Mutagenic activity in Salmonella Typhimurium TA102 assessed as number of revertants at 0.01 ug/plate in presence of Wistar rat S9 liver homogenate; type: toxicity, organism-based, Liver S9 fraction; details: salmonella enterica subsp. enterica serovar typhimurium; summary of the method: as §1
# Salmonella typhimurium [20] = assay: Mutagenic activity in Salmonella Typhimurium TA100 assessed as number of revertants at 0.01 ug/plate in presence of Wistar rat S9 liver homogenate; type: toxicity, organism-based, Liver S9 fraction; details: salmonella enterica subsp. enterica serovar typhimurium; summary of the method: as §1
# Salmonella typhimurium [21] = assay: Mutagenic activity in Salmonella Typhimurium TA100 assessed as number of revertants at 0.1 ug/plate in presence of Wistar rat S9 liver homogenate; type: toxicity, organism-based, Liver S9 fraction; details: salmonella enterica subsp. enterica serovar typhimurium; summary of the method: as §1
# Salmonella typhimurium [22] = assay: Mutagenic activity in Salmonella Typhimurium TA102 assessed as number of revertants at 100 ug/plate in presence of Wistar rat S9 liver homogenate; type: toxicity, organism-based, Liver S9 fraction; details: salmonella enterica subsp. enterica serovar typhimurium; summary of the method: as §1
# Salmonella typhimurium [23] = assay: Mutagenic activity in Salmonella Typhimurium TA100 assessed as number of revertants at 1 ug/plate in presence of Wistar rat S9 liver homogenate; type: toxicity, organism-based, Liver S9 fraction; details: salmonella enterica subsp. enterica serovar typhimurium; summary of the method: as §1
# Salmonella typhimurium [24] = assay: Mutagenic activity in Salmonella Typhimurium TA98 assessed as number of revertants at 50 ug/plate in absence of Wistar rat S9 liver homogenate; type: toxicity, organism-based; details: salmonella enterica subsp. enterica serovar typhimurium; summary of the method: as §2
structure (smiles),measurement,setting,value
CCCCCC[C@H](O)CCC[C@H](O)[C@H]1CC[C@H]([C@H]2CC[C@H]([C@H](O)CCCCCCCCCCCCC3=C[C@H](C)OC3=O)O2)O1 [SQUAMOCIN],Activity,Salmonella typhimurium [1],41
same,Activity,Salmonella typhimurium [2],135
same,Activity,Salmonella typhimurium [3],80
same,Activity,Myzus persicae [4],Non-toxic
same,Activity,Salmonella typhimurium [5],422
same,Activity,Salmonella typhimurium [6],68
same,Activity,Salmonella typhimurium [7],13
same,Activity,Myzus persicae [8],<40%
same,Activity,Salmonella typhimurium [9],39
same,Activity,Salmonella typhimurium [10],108
same,Activity,Salmonella typhimurium [11],69
same,Activity,Salmonella typhimurium [12],182
same,Activity,Salmonella typhimurium [13],114
same,Activity,Salmonella typhimurium [14],93
same,Activity,Salmonella typhimurium [15],419
same,Activity,Salmonella typhimurium [16],243
same,Activity,Salmonella typhimurium [17],118
same,Activity,Salmonella typhimurium [18],6
same,Activity,Salmonella typhimurium [19],414
same,Activity,Salmonella typhimurium [20],147
same,Activity,Salmonella typhimurium [21],137
same,Activity,Salmonella typhimurium [22],88
same,Activity,Salmonella typhimurium [23],138
same,Activity,Salmonella typhimurium [24],10
